Assays:
[1] = test system: Canis familiaris; test: Bronchodilator activity in dog assessed as time of inhibition of carbachol or histamine-induced bronchoconstriction at 530 to 1060 mg/kg, it relative to control; type: functional, Canis lupus familiaris; details: dose mg/kg 530-1060; route endotracheal
Method in brief: (§1)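 Anesthetized dogs with an airway cannula and a nonbreathing valve. Bronchoconstriction was induced by iv carbachol (2–4 μg/kg) or histamine diphosphate (20–50 μg/kg) and read as change in airway pressure by transducer. Each compound was tested against both agonists in different dogs, and the results were combined and averaged. Effect is % inhibition of control constriction, with at least three dogs per dose. Drugs were dissolved fresh in distilled water, diluted in saline and kept on ice.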

[2] = test system: Canis familiaris; test: Bronchodilator activity in dog assessed as degree of inhibition of carbachol or histamine-induced bronchoconstriction at 530 to 1060 mg/kg, it relative to control; type: functional, Canis lupus familiaris; details: dose mg/kg 530-1060; route endotracheal
Method in brief: (§2)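 Anesthetized dogs, trachea cannulated with a nonbreathing valve. Bronchoconstriction induced by iv carbachol (2–4 μg/kg) or histamine diphosphate (20–50 μg/kg) in separate animals, and airway pressure recorded by transducer. Drug stocks were made fresh in distilled water, diluted in saline and kept on ice. Read-out was percent inhibition of control constriction, averaged over at least three dogs per dose at the higher dose. Carbachol and histamine data were combined.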

[3] = test system: Canis familiaris; test: Bronchodilator activity in dog assessed as time of inhibition of carbachol or histamine-induced bronchoconstriction at 25 to 50 mg/kg, iv relative to control; type: functional, Canis lupus familiaris; details: dose mg/kg 25-50
Method in brief: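 Dog airway model: anesthetized, cannulated via a nonbreathing valve, with airway pressure changes recorded after iv carbachol (2–4 μg/kg) or histamine diphosphate (20–50 μg/kg) challenge, each agonist in different animals. Compounds were given iv, intraduodenally or intratracheally from fresh aqueous stocks diluted in saline. Duration (h) of inhibition of induced bronchoconstriction was followed, and the two agonist datasets were pooled.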

[4] = test system: Canis familiaris; test: Cardiotoxicity in spontaneously respiring dog assessed as degree of increase in heart rate at 520 to 1040 mg/kg, it relative to control; type: toxicity, organism-based, Canis lupus familiaris; set-up: dose 520-1040 mg/kg, route endotracheal; details: in vivo, inhaled_or_intranasal
Method in brief: (§3)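 Anesthetized, spontaneously respiring dogs. Heart rate was taken from a lead II EKG, and blood pressure from the right femoral artery by transducer. The increase in heart rate (beats/min) was scored on a graded scale with more than 4 dogs per dose, and its duration was recorded. Drugs were dissolved fresh in distilled water, diluted in physiological saline and kept on ice.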

[5] = test system: Canis familiaris; test: Cardiotoxicity in spontaneously respiring dog assessed as time of increase in heart rate at 520 to 1040 mg/kg, it relative to control; type: toxicity, organism-based, Canis lupus familiaris; set-up: dose 520-1040 mg/kg, route endotracheal; details: in vivo, inhaled_or_intranasal
Method in brief: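 Anesthetized, spontaneously respiring dogs. Heart rate monitored by lead II EKG, with blood pressure taken from the right femoral artery by pressure transducer and recorded on a polygraph. Drug stocks made fresh in distilled water, diluted in physiological saline and kept on ice. Dosing was iv, id or it as listed. The duration of the heart-rate increase was recorded in h, with more than 4 dogs per dose.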

[6] = test system: Canis familiaris; test: Bronchodilator activity in dog assessed as degree of inhibition of carbachol or histamine-induced bronchoconstriction at 25 to 50 mg/kg, iv relative to control; type: functional, Canis lupus familiaris; details: dose mg/kg 25-50; method in brief: as §2
[7] = test system: Canis familiaris; test: Bronchodilator activity in dog assessed as time of inhibition of carbachol or histamine-induced bronchoconstriction at 520 to 1040 mg/kg, it relative to control; type: functional, Canis lupus familiaris; details: dose mg/kg 520-1040; route endotracheal; method in brief: as §1
[8] = test system: Canis familiaris; test: Cardiotoxicity in spontaneously respiring dog assessed as time of increase in heart rate at 25 to 50 mg/kg, iv relative to control; type: toxicity, organism-based, Canis lupus familiaris; set-up: dose 25-50 mg/kg, route intravenous; details: in vivo; method in brief: as §3
[9] = test system: Canis familiaris; test: Cardiotoxicity in spontaneously respiring dog assessed as degree of increase in heart rate at 25 to 50 mg/kg, iv relative to control; type: toxicity, organism-based, Canis lupus familiaris; set-up: dose 25-50 mg/kg, route intravenous; details: in vivo; method in brief: as §3
[10] = test system: Canis familiaris; test: Bronchodilator activity in dog assessed as degree of inhibition of carbachol or histamine-induced bronchoconstriction at 520 to 1040 mg/kg, it relative to control; type: functional, Canis lupus familiaris; details: dose mg/kg 520-1040; route endotracheal; method in brief: as §2

With `Cc1ccc(CC(=O)Oc2ccc([C@@H](O)CNC(C)(C)C)cc2OC(=O)Cc2ccc(C)cc2)cc1.Cl` the Time [1] was 2 h and the “inhibition (INH)” value [2] was 40%.
With `CC(=O)Oc1cc([C@@H](O)CNC(C)(C)C)ccc1OC(=O)c1ccc(C)cc1.CS(=O)(=O)O` the Time [3] was <1 h, the Activity [4] was 5% and the Time [5] was < 1 h. For the same molecule, the “inhibition (INH)” value [6] was >70%, the Time [7] was >1 h and the Time [8] was < 0.5 h. The Activity [9] was 40% and the “inhibition (INH)” value [10] was >70%.

From ChEMBL document CHEMBL3272249, “Esters of N-tert-butylarterenol. Long-acting new bronchodilators with reduced cardiac effects” (J Med Chem, 1976)
